Measured values taken from ChEMBL document CHEMBL4765234 (J Med Chem, 2016).
The source made the active and inactive calls. The calls are words filed in the database; no cut-off is given here.

Experiments:
[1] = target: T1, Free fatty acid receptor 1 (Homo sapiens, UniProt O14842); assay: Agonist activity at human recombinant full length GPR40 overexpressed in human HEK293 cells assessed as increase in inositol phosphate accumulation in presence of terbium cryptate-labeled anti IP1/d2-labelled IP1 measured after 120 mins by HTRF assay relative to AMG837; format: functional, cell-based; conditions: filed as agonist
T1 sequence (O14842 whole entry): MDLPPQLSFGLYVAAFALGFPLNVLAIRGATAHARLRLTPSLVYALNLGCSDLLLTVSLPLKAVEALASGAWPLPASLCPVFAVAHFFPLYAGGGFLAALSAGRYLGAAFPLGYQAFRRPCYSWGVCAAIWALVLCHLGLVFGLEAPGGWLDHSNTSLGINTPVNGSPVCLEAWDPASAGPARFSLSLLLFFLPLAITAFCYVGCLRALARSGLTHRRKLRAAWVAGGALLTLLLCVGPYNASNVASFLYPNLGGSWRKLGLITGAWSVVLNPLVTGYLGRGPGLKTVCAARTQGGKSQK
Outline: (§1)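 HEK293 hGPR40 cells (20K/well) were cultured overnight, washed, and held in IP1 stimulation buffer. IP-1 was measured by competitive HTRF immunoassay with terbium cryptate anti-IP1 mAb and d2-labelled IP1.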

[2] = target: T1, Free fatty acid receptor 1; assay: Displacement of [3H]-TAK-875 from human recombinant full-length GPR40 expressed in human HEK293 cell membrane incubated for 2 hrs by solid scintillation counting method; format: cell membranes
[3] = target: T1, Free fatty acid receptor 1; assay: Agonist activity at human recombinant full-length Prolink-tagged GPR40 fused with EA-tagged beta-arrestin expressed in human HEK293 cells assessed as induction of beta-arrestin recruitment measured after 90 mins by beta-galactosidase based PathHunter assay; format: cell-based
Outline: (§2)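 PathHunter β-gal complementation. Cells were incubated overnight at 5000/well in medium with 1% heat-inactivated FBS. Compound was added as a 20-point 2-fold series from a top final of 100 μM (1% DMSO) for 90 min at 37 °C, followed by detection reagents and chemiluminescence read after 1 h at rt.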

[4] = target: T2, Peroxisome proliferator-activated receptor gamma (Homo sapiens) (UniProt P37231); assay: Displacement of [3H]-[…] from PPARgamma (unknown origin) expressed in baculovirus infected Sf9 insect cells upto 30 uM measured after 10 hrs by microbeta scintillation counting analysis; conditions: dose microM <=30, time 10.0 hrs
T2 sequence (whole entry): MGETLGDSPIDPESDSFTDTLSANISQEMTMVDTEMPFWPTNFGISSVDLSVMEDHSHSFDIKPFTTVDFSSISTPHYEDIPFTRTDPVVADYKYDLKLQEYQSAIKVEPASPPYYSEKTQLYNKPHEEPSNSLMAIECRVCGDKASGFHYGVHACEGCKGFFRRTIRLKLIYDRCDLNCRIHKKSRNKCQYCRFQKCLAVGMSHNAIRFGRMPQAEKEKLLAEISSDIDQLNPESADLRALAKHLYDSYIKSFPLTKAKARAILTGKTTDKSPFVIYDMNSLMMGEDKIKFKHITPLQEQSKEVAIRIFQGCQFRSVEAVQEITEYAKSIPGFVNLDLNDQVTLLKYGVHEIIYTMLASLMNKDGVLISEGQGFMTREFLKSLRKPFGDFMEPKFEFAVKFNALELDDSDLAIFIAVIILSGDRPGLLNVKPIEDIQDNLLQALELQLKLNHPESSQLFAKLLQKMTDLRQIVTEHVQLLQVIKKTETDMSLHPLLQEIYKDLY
Outline: (§3)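 Scintillation proximity assay. Sf9 lysates with baculovirus-expressed PPARα (0.3 μg), PPARδ (0.5 μg) or PPARγ (1.25 μg), each with RXRα, were bound via biotinylated DR2 oligo (0.126 nM) to streptavidin yttrium silicate beads. Buffer was HEPES pH 7.8 with KCl, MgCl2, DTT, CHAPS, 14% glycerol and salmon sperm DNA. A 3H reference agonist ligand was used, with 11 compound concentrations, for 10 h. Nonspecific binding was defined with 10000 nM unlabeled reference. Ki was derived from IC50.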

[5] = target: T3, Peroxisome proliferator-activated receptor alpha (Homo sapiens) (UniProt Q07869); assay: Displacement of [3H]-[…] from PPARalpha (unknown origin) expressed in baculovirus infected Sf9 insect cells upto 30 uM measured after 10 hrs by microbeta scintillation counting analysis; conditions: dose microM <=30, time 10.0 hrs; outline: as §3
T3 sequence (whole entry): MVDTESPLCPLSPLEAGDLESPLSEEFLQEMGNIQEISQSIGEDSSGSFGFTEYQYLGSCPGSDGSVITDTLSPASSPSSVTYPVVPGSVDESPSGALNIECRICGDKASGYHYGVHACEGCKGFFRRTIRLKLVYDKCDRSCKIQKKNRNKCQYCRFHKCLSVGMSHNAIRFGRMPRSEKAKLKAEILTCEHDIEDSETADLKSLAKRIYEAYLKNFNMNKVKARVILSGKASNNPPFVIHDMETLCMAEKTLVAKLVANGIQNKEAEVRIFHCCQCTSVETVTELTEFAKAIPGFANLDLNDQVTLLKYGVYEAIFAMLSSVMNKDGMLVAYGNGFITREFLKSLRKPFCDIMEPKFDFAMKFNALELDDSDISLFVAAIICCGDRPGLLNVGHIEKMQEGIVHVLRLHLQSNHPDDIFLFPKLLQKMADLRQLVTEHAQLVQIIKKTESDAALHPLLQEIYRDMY

[6] = target: Free fatty acid receptor 1 (Mus musculus, UniProt Q76JU9); assay: Agonist activity at Prolink-tagged mouse GPR40 fused with EA-tagged beta-arrestin expressed in human U2OS cells assessed as induction of beta-arrestin recruitment measured after 90 mins by beta-galactosidase based PathHunter assay; format: cell-based; outline: as §2
Free fatty acid receptor 1 (Mus musculus, UniProt Q76JU9), sequence (Q76JU9 whole entry, the tested form may be a part): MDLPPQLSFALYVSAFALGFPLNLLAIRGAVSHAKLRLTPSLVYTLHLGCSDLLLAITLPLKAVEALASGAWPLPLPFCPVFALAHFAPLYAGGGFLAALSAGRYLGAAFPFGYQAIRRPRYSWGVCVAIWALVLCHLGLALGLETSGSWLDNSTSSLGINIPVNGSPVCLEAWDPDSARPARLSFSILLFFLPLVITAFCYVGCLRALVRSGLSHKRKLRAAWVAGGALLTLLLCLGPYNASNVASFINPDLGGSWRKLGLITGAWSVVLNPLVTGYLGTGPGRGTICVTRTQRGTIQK

[7] = target: T1, Free fatty acid receptor 1; assay: Agonist activity at human recombinant full length GPR40 overexpressed in human HEK293 cells assessed as increase in inositol phosphate accumulation in presence of terbium cryptate-labeled anti IP1/d2-labelled IP1 measured after 120 mins by HTRF assay; format: functional, cell-based; outline: as §1
[8] = target: Free fatty acid receptor 1 (Mus musculus) (UniProt Q76JU9); assay: Agonist activity at Prolink-tagged mouse GPR40 fused with EA-tagged beta-arrestin expressed in human U2OS cells assessed as induction of beta-arrestin recruitment measured after 90 mins by beta-galactosidase based PathHunter assay relative to control; format: cell-based; conditions: filed as agonist; outline: as §2
Free fatty acid receptor 1 (Mus musculus), sequence (Q76JU9 whole entry, the tested form may be a part): as above

[9] = target: Free fatty acid receptor 1 (Rattus norvegicus, UniProt Q8K3T4); assay: Agonist activity at Prolink-tagged rat GPR40 fused with EA-tagged beta-arrestin expressed in human U2OS cells assessed as induction of beta-arrestin recruitment measured after 90 mins by beta-galactosidase based PathHunter assay; format: cell-based; outline: as §2
Free fatty acid receptor 1 (Rattus norvegicus, UniProt Q8K3T4), sequence (Q8K3T4 whole entry, the tested form may be a part): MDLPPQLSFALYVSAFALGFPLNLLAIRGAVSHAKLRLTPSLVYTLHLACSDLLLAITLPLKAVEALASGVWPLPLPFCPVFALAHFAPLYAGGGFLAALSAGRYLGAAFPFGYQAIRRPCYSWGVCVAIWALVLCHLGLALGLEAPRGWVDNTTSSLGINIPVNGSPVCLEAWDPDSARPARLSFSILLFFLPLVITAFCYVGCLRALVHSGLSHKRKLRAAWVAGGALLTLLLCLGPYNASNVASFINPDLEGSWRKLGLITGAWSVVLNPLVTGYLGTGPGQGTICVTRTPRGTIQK

[10] = target: T4, Peroxisome proliferator-activated receptor delta (Homo sapiens) (UniProt Q03181); assay: Displacement of [3H]-[…] from PPARdelta (unknown origin) expressed in baculovirus infected Sf9 insect cells upto 30 uM measured after 10 hrs by microbeta scintillation counting analysis; conditions: dose microM <=30, time 10.0 hrs; outline: as §3
T4 sequence (whole entry): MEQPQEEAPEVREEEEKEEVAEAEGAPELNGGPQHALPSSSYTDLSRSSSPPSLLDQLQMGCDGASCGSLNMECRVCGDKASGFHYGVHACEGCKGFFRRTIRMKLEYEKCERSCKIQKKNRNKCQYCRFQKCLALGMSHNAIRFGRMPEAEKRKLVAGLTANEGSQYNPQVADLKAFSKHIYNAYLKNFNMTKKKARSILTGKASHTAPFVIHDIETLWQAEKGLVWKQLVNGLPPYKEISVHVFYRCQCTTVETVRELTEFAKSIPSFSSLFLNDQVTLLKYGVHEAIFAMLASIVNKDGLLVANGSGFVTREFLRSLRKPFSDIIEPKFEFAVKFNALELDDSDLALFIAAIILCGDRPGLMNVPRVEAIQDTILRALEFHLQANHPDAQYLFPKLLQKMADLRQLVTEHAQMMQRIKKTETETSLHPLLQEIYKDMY

[11] = target: Free fatty acid receptor 1 (Rattus norvegicus) (UniProt Q8K3T4); assay: Agonist activity at Prolink-tagged rat GPR40 fused with EA-tagged beta-arrestin expressed in human U2OS cells assessed as induction of beta-arrestin recruitment measured after 90 mins by beta-galactosidase based PathHunter assay relative to control; format: cell-based; conditions: filed as agonist; outline: as §2
Free fatty acid receptor 1 (Rattus norvegicus), sequence (Q8K3T4 whole entry, the tested form may be a part): as the sequence (Q8K3T4 whole entry, the tested form may be a part) above

[12] = Protein binding in plasma (unknown origin) by equilibrium dialysis method; format: ADME, cell-free; conditions: human, read-out: PPB
Outline: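 Plasma protein binding measured by equilibrium dialysis.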

[13] = target: T1, Free fatty acid receptor 1; assay: Agonist activity at human recombinant full length GPR40 overexpressed in human HEK293 cells assessed as increase in intracellular calcium level measured over 3 mins by calcium 4 dye based FLIPR assay relative to 100 uM linoleic acid; format: functional, cell-based; conditions: filed as agonist
Outline: (§4)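 HEK293 cells overexpressing hGPR40 (25K/well) were cultured overnight in DMEM/F12 with 0.2% FBS and geneticin. Compound was tested at 40 μM–0.1 nM final (20-point, 1% DMSO), and FLIPR fluorescence was read over 3 min.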

[14] = target: T1, Free fatty acid receptor 1; assay: Agonist activity at human recombinant full length GPR40 overexpressed in human HEK293 cells assessed as increase in intracellular calcium level measured over 3 mins by calcium 4 dye based FLIPR assay; format: functional, cell-based; outline: as §4
[15] = target: T1, Free fatty acid receptor 1; assay: Agonist activity at human recombinant full-length Prolink-tagged GPR40 fused with EA-tagged beta-arrestin expressed in human HEK293 cells assessed as induction of beta-arrestin recruitment measured after 90 mins by beta-galactosidase based PathHunter assay relative to control; format: cell-based; conditions: filed as agonist; outline: as §2

SMILES	Emax [1]	Ki [2]	EC50 [3]	Activity [4]	Activity [5]	EC50 [6]	EC50 [7]	Emax [8]	EC50 [9]	Activity [10]	Emax [11]	fraction unbound [12]	Emax [13]	EC50 [14]	Emax [15]
CC#C[C@@H](CC(=O)O)c1ccc(OCc2ccc(CN3CCC4(C=Cc5ccccc54)CC3)c(F)c2)cc1	210%	4 nM	9.3 nM	inactive	inactive	1.2 nM	2.3 nM	148%	1.3 nM	inactive	145%	< 0.01	51%	17 nM	135%
CC#C[C@@H](CC(=O)O)c1ccc(OCc2nc(C)c(CN3CCC4(C=Cc5ccccc54)CC3)s2)cc1	112%	59 nM	58 nM	inactive	inactive	3.8 nM	10 nM	118%	17 nM	inactive	112%	< 0.01	62%	11 nM	114%
CC#C[C@H](CC(=O)O)c1ccc(OCc2ccc(CN3CCC4(C=Cc5ccccc54)CC3)cc2)cc1F	160%	410 nM	680 nM	inactive	inactive	120 nM	190 nM	113%	420 nM	inactive	112%	< 0.01	61%	440 nM	102%
CC#C[C@@H](CC(=O)O)c1ccc(OCc2cc(C)c(CN3CCC4(C=Cc5ccccc54)CC3)s2)cc1	132%	3.5 nM	3.9 nM	inactive	inactive	0.69 nM	0.98 nM	122%	1.1 nM	inactive	121%	< 0.01	65%	2.9 nM	127%
CC#C[C@@H](CC(=O)O)c1ccc(OCc2ccc(CN3CCC4(C=Cc5ccccc54)CC3)c(Cl)c2)cc1	193%	1.5 nM	3.3 nM	inactive	inactive	0.83 nM	4.9 nM	149%	1 nM	inactive	161%	< 0.01	47%	32 nM	150%
CC#C[C@@H](CC(=O)O)c1ccc(OCc2ccc(CN3CCC4(C=Cc5ccccc54)CC3)o2)cc1	127%	20 nM	62 nM	inactive	inactive	2.1 nM	22 nM	121%	4.2 nM	inactive	117%	< 0.01	59%	1.6 nM	121%
CC#C[C@@H](CC(=O)O)c1ccc(OCc2ccc(CN3CCC4(C=Cc5ccccc54)CC3)c(C(F)(F)F)c2)cc1	255%	1.1 nM	1.1 nM	inactive	inactive	0.83 nM	1.9 nM	146%	1.1 nM	inactive	135%	< 0.01	55%	20 nM	132%
CC#C[C@@H](CC(=O)O)c1ccc(OCc2sc(CN3CCC4(C=Cc5ccccc54)CC3)nc2C)cc1	97%	100 nM	520 nM	inactive	inactive	18 nM	72 nM	97%	100 nM	inactive	73%	< 0.01	53%	17 nM	100%
CC#C[C@@H](CC(=O)O)c1ccc(OCc2ccc(CN3CCC4(C=Cc5ccccc54)CC3)cc2)cc1F	156%	13 nM	36 nM	inactive	inactive	5.6 nM	14 nM	120%	16 nM	inactive	115%	< 0.01	60%	18 nM	118%
CC#C[C@@H](CC(=O)O)c1ccc(OCc2ccc(CN3CCC4(CC3)CN(C)c3ccc(OC)cc34)cc2)cc1	311%	29 nM	100 nM	inactive	inactive	11 nM	23 nM	144%	18 nM	inactive	145%	< 0.01	49%	130 nM	129%
